Measured values from different studies.
Compare with care: the assays were run in different laboratories.
Target: Serine/threonine-protein kinase OSR1 (OXSR1, Homo sapiens, UniProt O95747)

| SMILES | test | system | conditions | measurement | result |
| --- | --- | --- | --- | --- | --- |
| Cc1ccc(Nc2nccc(N(C)c3ccc4c(C)n(C)nc4c3)n2)cc1S(N)(=O)=O | enzyme activity, inhibitor |  | 0.5 µM | remaining activity | 103% |
| CC1(C)NC(=O)c2[nH]c3c(Cl)c(Cl)ccc3c2C1C#N (stereo not shown) | thermal stability, DSF |  | 10 µM | ΔTm | -0.1 °C |
| CCCCN(CCCC)C(=O)CN1C[C@H](c2cc(OC)c3c(c2)OCO3)[C@@H](C(=O)O)[C@@H]1CC(C)(C)CCC | cell-free assay, competition with immobilised ligand |  | 1 µM | remaining binding | 89.5% |
| C[C@@H]1CCN(C(=O)CC#N)C[C@@H]1N(C)c1ncnc2[nH]ccc12 | cell-free assay, inhibitor |  | 0.5 µM | remaining signal | 98.2% |
| FC(F)(F)Oc1cccc(-c2cnc3ccc(-c4ccncc4)nn23)c1 | enzyme activity, inhibitor, radiometric |  | 5 µM | activity vs control | 104% |
| Cn1c2c(c3ccc(Cl)c(Cl)c31)C(C#N)C1(CCNCC1)NC2=O (racemic) | thermal stability, DSF |  | 10 µM | ΔTm | -0.1 °C |
| COc1cc(Nc2cnc(C#N)c(O[C@H](C)CN(C)C)n2)ncc1-c1cnn(C)c1 | enzyme activity, inhibitor, radiometric |  | 10 µM | remaining activity | 106% |
| c1ccc(CNc2nc(N3CCOc4ccccc43)nc3c2CCCC3)cc1 | target engagement in cells, inhibitor, chemoproteomics |  | 20 mM | inhibition | -9% |
| CCS(=O)(=O)c1cc2cc(C[C@@](O)(CC(C)(C)c3ccc(F)cc3C(N)=O)C(F)(F)F)[nH]c2cn1 | cell-free assay, competition with immobilised ligand |  | 1 µM | remaining binding | 88% |
| CCN1CCN(Cc2ccc(NC(=O)c3ccc(C)c(Oc4ccnc5[nH]ccc45)c3)cc2C(F)(F)F)CC1 | target engagement in cells, inhibitor, chemoproteomics | Huh-7 | 10 µM | inhibition | -24.5% |
| COCCOc1nc(-c2ccc(Cl)nc2)nc2c1CN(C(=O)c1ncn3ccccc13)CC2 | cell-free assay, competition with immobilised ligand |  | 0.1 µM | remaining binding | 100% |
| N#CCCc1ccc2c(c1)-c1[nH]c3ccc([N+](=O)[O-])cc3c1CC(=O)N2 | cell-free assay |  | 0.5 µM | remaining signal | 94.6% |
| CCC1(CC)NC(=O)c2c(c3ccc(Cl)c(Cl)c3n2C)C1C#N (stereo not shown) | thermal stability, DSF |  | 10 µM | ΔTm | -0.3 °C |
| Cc1c(NC(=O)c2cc(C(N)=O)nc3cc(F)ccc23)c(C(F)(F)F)nn1Cc1ccc(C(C)(C)C)cc1 | cell-free assay, competition with immobilised ligand |  | 1 µM | remaining binding | 100% |
| COc1cc(Nc2c(C#N)cnc3cc(OCCCN4CCN(C)CC4)c(OC)cc23)c(Cl)cc1Cl | cell-free assay |  | 0.5 µM | remaining signal | 100% |
| Cn1c2c(c3ccc(Cl)c(Cl)c31)C(C#N)C1(CCN(C(=O)OC(C)(C)C)CC1)NC2=O (racemic) | thermal stability, DSF |  | 10 µM | ΔTm | -0.1 °C |
| Cc1ccc(C(=O)Nc2ccc(CN3CCN(C)CC3)c(C(F)(F)F)c2)cc1C#Cc1cnc2cccnn12 | enzyme activity, inhibitor |  | 23.5 nM | remaining activity | 96% |
| O=C(NS(=O)(=O)c1ccc(NCC2CCOCC2)c([N+](=O)[O-])c1)c1ccc(N2CCN(Cc3ccc(C(F)(F)F)cc3-c3ccc(Cl)cc3)CC2)cc1Oc1cnc2[nH]ccc2c1 | cell-free assay, competition with immobilised ligand |  | 1 µM | remaining binding | 83% |
| CCCCNc1ncc2c(-c3ccc(F)cc3)nn(C[C@H]3CC[C@H](N)CC3)c2n1 | target engagement in cells, inhibitor, chemoproteomics |  | 20 mM | inhibition | 8.2% |
| CN1CCC2(CC1)NC(=O)c1c(c3ccc(Cl)c(Cl)c3n1C)C2C#N (racemic) | thermal stability, DSF |  | 10 µM | ΔTm | -0.3 °C |
| Cc1sc(C(=O)NC2COC2)cc1-n1cc(NC(=O)Nc2c(F)cccc2Cl)cn1 | enzyme activity, inhibitor |  | 10 µM | remaining activity | 127% |
| N#CC1(c2ccccn2)CCN(Cc2cc(C(=O)N3CCCC3)c(=O)n3ccccc23)CC1 | cell-free assay, competition with immobilised ligand |  | 1 µM | remaining binding | 100% |
| CCN1CCC2(CC1)NC(=O)c1c(c3ccc(Cl)c(Cl)c3n1C)C2C#N (racemic) | thermal stability, DSF |  | 10 µM | ΔTm | 0 °C |
| CO[C@@H](C)c1c(Nc2ccc([C@@H](N(C)C(=O)C3CCS(=O)(=O)CC3)C(F)(F)F)cc2)cnc2cc(Cl)nn12 | cell-free assay, competition with immobilised ligand |  | 1 µM | remaining binding | 100% |
| O=C(Nc1cnn(-c2csc(C(=O)NC3COC3)c2)c1)Nc1ccccc1Cl | enzyme activity, inhibitor |  | 5 µM | remaining activity | 92.6% |
